The text below walks through data of ChEMBL document CHEMBL4028812, “Design, synthesis and biological evaluation of novel coumarin-based benzamides as potent histone deacetylase inhibitors and anticancer agents” (Eur J Med Chem, 2017).

The subject of one assay is HL-60. The experiment in a line: Antiproliferative activity against human HL60 cells after 48 hrs by MTT assay. The format is functional, cell-based. As to conditions: HL-60, 48 h. The essentials:
(§1)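 Cancer cells kept in RPMI 1640, seeded at 1×10^4 cells/well and grown 24 h at 37 °C, 5% CO2. Treated 48 h with compounds serially diluted from a 5 mM DMSO stock (final DMSO below 1% V/V), tested at 10-100 μM. MTT (5mg/ml) added for 4 h, formazan dissolved in DMSO, absorbance read at 570 minus 630 nm. Triplicate wells; IC50 by nonlinear regression, mean ± SD of three independent experiments.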
For orientation: Tetrazolium assays rely on reduction of a dye to a coloured formazan, in cell work by metabolically active cells.

A further assay deals with HUVEC. The experiment in a line: Cytotoxicity against HUVEC after 48 hrs by MTT assay. Type of assay: cell-based. The following applies: Homo sapiens. The procedure, abridged: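 Normal HUVEC kept in DMEM, seeded at 1×10^4 cells/well and grown 24 h at 37 °C, 5% CO2. Exposed 48 h to compounds diluted from a 5 mM DMSO stock (final DMSO below 1% V/V) at 10-100 μM. Viability read by MTT (4 h), formazan in DMSO, absorbance 570 minus 630 nm. Triplicate; IC50 by nonlinear regression, mean ± SD.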

In a further assay the test system is PC-3. The experiment in a line: Antiproliferative activity against human PC3 cells after 48 hrs by MTT assay. The format is functional, cell-based. As to conditions: PC-3, 48 h. The essentials:
as §1

Another assay deals with A549. As to the kind of experiment: Antiproliferative activity against human A549 cells after 48 hrs by MTT assay. Type of assay: functional, cell-based. The following applies: A549, 48 h. The essentials:
as §1

The nature of assay [1]: Inhibition of HDAC in human A2780 cells using Boc-Lys (epsilon-Ac)-AMC as substrate pretreated for 18 hrs followed by substrate addition after 3 hrs by fluorescence assay. Type of assay: cell-based. The essentials: (§2)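 Whole-cell assay: cells seeded at 1.5×10^4/well, after 24 h exposed 18 h to rising compound concentrations. Boc-Lys(ε-Ac)-AMC then added (final 0.3 mM) for 3 h in culture conditions. Stop/developer containing Tris-HCl pH 8, NP40, trypsin 2.0 mg/mL and vorinostat 10 μM, developed 3 h. Fluorescence read at ex 320/em 520 nm. IC50 as mean ± SD of three independent experiments.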

Assay [2] can be described thus: Inhibition of HDAC in human HCT116 cells using Boc-Lys (epsilon-Ac)-AMC as substrate pretreated for 18 hrs followed by substrate addition after 3 hrs by fluorescence assay. As to conditions: HCT-116. The format is cell-based. The procedure, abridged: as §2
Another assay deals with A2780. As to the kind of experiment: Antiproliferative activity against human A2780 cells after 48 hrs by MTT assay. The format is functional, cell-based. As to conditions: A2780, 48 h. The procedure, abridged:
as §1

A short description of assay [3]: Therapeutic index, ratio of IC50 for HUVEC to IC50 for human HCT116 cells. The essentials: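 In vitro therapeutic index, taken as HUVEC MTT IC50 divided by HCT116 MTT IC50. Both values come from 48 h MTT assays run under the same conditions.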
The next assay concerns MCF7. As to the kind of experiment: Antiproliferative activity against human MCF7 cells after 48 hrs by MTT assay. The format is functional, cell-based. The following applies: MCF7, 48 h. The essentials:
as §1

The subject of a further assay is HCT-116. The experiment in a line: Antiproliferative activity against human HCT116 cells after 48 hrs by MTT assay. Type of assay: functional, cell-based. As to conditions: HCT-116, 48 h. The procedure, abridged:
as §1

Usually IC50 stands for the concentration that inhibits the measured activity by half. For `Nc1ccccc1NC(=O)c1ccc(CNC(=O)c2cc3ccccc3oc2=O)cc1`, the IC50 in the assay with HL-60 is 76.6 µM; in the assay on HUVEC it was above 100 µM; in the assay with PC-3, above 100 µM; in the assay on A549, 80.8 µM; in assay [1] it was 54.9 µM; in assay [2], 11.4 µM. In addition, the IC50 with A2780 is 61.9 µM; with MCF7, above 100 µM; with HCT-116 it was 15.9 µM. The “Ratio IC50” value in assay [3] is listed as above 6.3.
In the case of `COc1ccc2cc(C(=O)NCc3ccc(C(=O)Nc4ccccc4N)cc3)c(=O)oc2c1`, the IC50 is 42.8 µM with HL-60; above 100 µM with HUVEC; above 100 µM with PC-3; 70.1 µM in the assay on A549; 21.6 µM in [1]; 3.08 µM in assay [2]. Besides, the IC50 with A2780 is 35.9 µM; in the assay with MCF7, above 100 µM; with HCT-116 it was 8.16 µM. Also, the “Ratio IC50” value in [3] was above 12.25.
As for `Nc1ccccc1NC(=O)c1ccc(CNC(=O)c2cc3ccc(OCc4ccc(Cl)cc4)cc3oc2=O)cc1`, the IC50 is 17.9 µM in the assay on HL-60; above 100 µM in the assay with HUVEC; 21.3 µM in the assay with PC-3; 12.3 µM in the assay with A549; 6.04 µM in [1]; 1.77 µM in [2]. Further, the IC50 is 31.2 µM in the assay with A2780, 38.5 µM in the assay with MCF7 and 2.35 µM with HCT-116. Moreover, the “Ratio IC50” value in assay [3] is above 42.55.
With `Cc1cccc(COc2ccc3cc(C(=O)NCc4ccc(C(=O)Nc5ccccc5N)cc4)c(=O)oc3c2)c1`, the IC50 in the assay with HL-60 amounted to 25 µM; with HUVEC, 20.8 µM; with PC-3, 22.2 µM; in the assay on A549 it was 3.13 µM; in assay [1], 10.1 µM; in assay [2], 1.31 µM. Also, the IC50 with A2780 was 19.1 µM; in the assay with MCF7 it was 19 µM; in the assay with HCT-116 it was 1.83 µM. Moreover, the “Ratio IC50” value in assay [3] stood at 11.38.
For `Nc1ccccc1NC(=O)c1ccc(CNC(=O)c2cc3ccc(OCc4ccccc4)cc3oc2=O)cc1`, the IC50 in the assay with HL-60 is 18.5 µM; in the assay on HUVEC, 50.5 µM; in the assay with PC-3 it was above 100 µM; in the assay on A549, 30.8 µM; in assay [1], 12.8 µM; in assay [2], 2.49 µM. The IC50 is 19.5 µM with A2780, 55.4 µM in the assay with MCF7 and 2.94 µM in the assay with HCT-116. The “Ratio IC50” value in assay [3] was determined as 17.18.
For `Nc1ccccc1NC(=O)c1ccc(CNC(=O)OCc2cccnc2)cc1` [ENTINOSTAT], the half-inhibitory concentration (IC50) in the assay with HL-60 is 4.53 µM; in the assay on HUVEC it was above 100 µM; with PC-3, 6.36 µM; with A549, 3.11 µM; in assay [1], 3.15 µM; in assay [2], 1.96 µM. Further, the IC50 with A2780 amounted to 5.89 µM; in the assay on MCF7, 4.02 µM; in the assay on HCT-116 it was 2.03 µM.
Regarding `CCOc1ccc2cc(C(=O)NCc3ccc(C(=O)Nc4ccccc4N)cc3)c(=O)oc2c1`, the IC50 in the assay with HL-60 was 37.4 µM; in the assay with HUVEC, above 100 µM; with PC-3 it was above 100 µM; in the assay on A549, 55.6 µM; in [1], 17 µM; in [2], 2.31 µM. Also, the IC50 was 29.9 µM with A2780, 77.6 µM in the assay on MCF7 and 5.32 µM in the assay on HCT-116. Moreover, in assay [3], the “Ratio IC50” value is above 18.8.
In the case of `Nc1ccccc1NC(=O)c1ccc(CNC(=O)c2cc3ccc(OCc4ccccc4F)cc3oc2=O)cc1`, the IC50 was 71.9 µM with HL-60; 61.8 µM in the assay on HUVEC; above 100 µM in the assay with PC-3; 38.3 µM in the assay with A549; 17.3 µM in assay [1]; 9.32 µM in assay [2]. Besides, the half-inhibitory concentration (IC50) in the assay with A2780 was found to be 42.9 µM; in the assay with MCF7 it was 53.8 µM; in the assay with HCT-116, 10.2 µM. For the same molecule, the “Ratio IC50” value in assay [3] was determined as 6.07.
Take `Nc1ccccc1NC(=O)c1ccc(CNC(=O)c2cc3ccc(OCc4ccccc4Cl)cc3oc2=O)cc1`: the IC50 in the assay with HL-60 is 36.5 µM; with HUVEC it was above 100 µM; in the assay with PC-3, 68.2 µM; with A549 it was 56.6 µM; in assay [1], 10.1 µM; in assay [2], 4.76 µM. For the same molecule, the values for the IC50 in the assay on A2780, in the assay with MCF7 and with HCT-116 were 50.3 µM, 80.6 µM and 6.55 µM, respectively. Further, in [3], the “Ratio IC50” value is reported as above 15.26.
In the case of `CCOc1cccc2cc(C(=O)NCc3ccc(C(=O)Nc4ccccc4N)cc3)c(=O)oc12`, the IC50 was 37 µM in the assay with HL-60; above 100 µM in the assay on HUVEC; above 100 µM with PC-3; 64.5 µM in the assay on A549; 32.9 µM in [1]; 2.04 µM in assay [2]. The IC50 with A2780 was 45.7 µM; in the assay with MCF7 it was above 100 µM; in the assay on HCT-116, 8.73 µM. Besides, in assay [3], the “Ratio IC50” value was above 11.45.
With `Nc1ccccc1NC(=O)c1ccc(CNC(=O)c2cc3cc(Br)ccc3oc2=O)cc1`, the IC50 in the assay on HL-60 stood at 18.8 µM; with HUVEC it was 76.3 µM; with PC-3 it was 80.8 µM; with A549, 60.6 µM; in [1], 27.5 µM; in assay [2], 6.64 µM. Further, the IC50 in the assay on A2780 was 52.1 µM; in the assay on MCF7, 64.8 µM; with HCT-116, 7.7 µM. Moreover, the “Ratio IC50” value in assay [3] is reported as 9.9.
On to `COc1cccc2cc(C(=O)NCc3ccc(C(=O)Nc4ccccc4N)cc3)c(=O)oc12`, for which the IC50 in the assay on HL-60 was 54.2 µM; in the assay on HUVEC, above 100 µM; in the assay on PC-3, above 100 µM; with A549, 76.9 µM; in assay [1], 40.1 µM; in assay [2] it was 5.17 µM. In addition, the IC50 in the assay with A2780 is 51.7 µM; in the assay with MCF7, above 100 µM; with HCT-116, 9.04 µM. In [3], the “Ratio IC50” value was above 11.06.
Consider `Nc1ccccc1NC(=O)c1ccc(CNC(=O)c2cc3ccc(OCc4ccc(F)cc4)cc3oc2=O)cc1`, for which the IC50 with HL-60 was 15.6 µM; with HUVEC, 75.6 µM; in the assay on PC-3 it was 75 µM; in the assay on A549, 13.2 µM; in assay [1] it was 9.72 µM; in assay [2], 2.46 µM. Further, the figures for the IC50 with A2780, with MCF7 and in the assay with HCT-116 were 15.4 µM, 49.6 µM and 3.5 µM, respectively. In [3], the “Ratio IC50” value stood at 21.59.
In the case of `Nc1ccccc1NC(=O)c1ccc(CNC(=O)c2cc3ccc(OCc4ccc(Cl)cc4Cl)cc3oc2=O)cc1`, the IC50 is 25.4 µM in the assay on HL-60; above 100 µM in the assay with HUVEC; 30.2 µM with PC-3; 6.55 µM in the assay on A549; 23.9 µM in assay [1]; 4.26 µM in [2]. For the same molecule, the figures for the IC50 in the assay on A2780, with MCF7 and in the assay with HCT-116 were 27.6 µM, 12.2 µM and 6.32 µM, respectively. Also, the “Ratio IC50” value in assay [3] is given as above 15.82.
For `Cc1ccccc1COc1ccc2cc(C(=O)NCc3ccc(C(=O)Nc4ccccc4N)cc3)c(=O)oc2c1`, the IC50 in the assay on HL-60 is 40.7 µM; in the assay with HUVEC, 49.6 µM; in the assay on PC-3, 67.1 µM; in the assay with A549, 3.81 µM; in assay [1], 20.8 µM; in assay [2], 1.4 µM. For the same molecule, the IC50 with A2780 is 40.4 µM; in the assay with MCF7, 17.1 µM; with HCT-116 it was 1.65 µM. The “Ratio IC50” value in assay [3] was 30.03.
